Reference: ChEMBL document CHEMBL3232844, “Synthesis and structure activity relationships of schweinfurthin indoles” (2014)

Key:
Format in all cases: functional
[1] = Cytotoxicity against human OVCAR5 cells
Procedure, shortened: (§1)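 Tested in a 60-cell-line human tumor panel screen; the read-out is growth inhibition, reported as GI50 for each cell line.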

[2] = system: MOLT-4; assay: Cytotoxicity against human MOLT4 cells; procedure, shortened: as §1
[3] = system: MDA-MB-435; assay: Cytotoxicity against human MDA-MB-435 cells; procedure, shortened: as §1
[4] = system: NCI-H460; assay: Cytotoxicity against human NCI-H460 cells; procedure, shortened: as §1
[5] = system: SF-539; assay: Cytotoxicity against human SF539 cells; procedure, shortened: as §1
[6] = system: MCF7; assay: Cytotoxicity against human MCF7 cells; procedure, shortened: as §1
[7] = system: T47D; assay: Cytotoxicity against human T47D cells
Procedure, shortened: (§2)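 Cell line run as part of the 60-cell-line screening panel; growth inhibition was reported as a GI50 for each line.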

[8] = system: NCI-H322M; assay: Cytotoxicity against human NCI-H322M cells; procedure, shortened: as §1
[9] = system: SNB-19; assay: Cytotoxicity against human SNB19 cells; procedure, shortened: as §1
[10] = system: DU-145; assay: Cytotoxicity against human DU145 cells; procedure, shortened: as §1
[11] = Cytotoxicity against human OVCAR3 cells; procedure, shortened: as §1
[12] = system: MDA-MB-468; assay: Cytotoxicity against human MDA-MB-468 cells; procedure, shortened: as §1
[13] = Cytotoxicity against human UO31 cells; procedure, shortened: as §2
[14] = system: HCC 2998; assay: Cytotoxicity against human HCC2998 cells; procedure, shortened: as §1
[15] = system: NCI-H226; assay: Cytotoxicity against human NCI-H226 cells; procedure, shortened: as §1
[16] = Cytotoxicity against human UACC62 cells; procedure, shortened: as §2
[17] = system: SK-MEL-5; assay: Cytotoxicity against human SK-MEL-5 cells; procedure, shortened: as §1
[18] = Cytotoxicity against human OVCAR8 cells; procedure, shortened: as §1
[19] = system: SN12C; assay: Cytotoxicity against human SN12C cells; procedure, shortened: as §1
[20] = system: SF-295; assay: Cytotoxicity against human SF295 cells; procedure, shortened: as §1
[21] = Cytotoxicity against human UACC257 cells; procedure, shortened: as §2
[22] = system: CCRF-CEM; assay: Cytotoxicity against human CCRF-CEM cells
[23] = system: NCI-H23; assay: Cytotoxicity against human NCI-H23 cells; procedure, shortened: as §1
[24] = system: ACHN; assay: Cytotoxicity against human ACHN cells; procedure, shortened: as §1
[25] = system: PC-3; assay: Cytotoxicity against human PC3 cells; procedure, shortened: as §1
[26] = system: M14; assay: Cytotoxicity against human M14 cells; procedure, shortened: as §1
[27] = system: SR; assay: Cytotoxicity against human SR cells; procedure, shortened: as §2
[28] = system: SF-268; assay: Cytotoxicity against human SF268 cells; procedure, shortened: as §1
[29] = Cytotoxicity against human EKVX cells; procedure, shortened: as §1
[30] = system: BT-549; assay: Cytotoxicity against human BT549 cells; procedure, shortened: as §1
[31] = system: A498; assay: Cytotoxicity against human A498 cells; procedure, shortened: as §1
[32] = system: SK-OV-3; assay: Cytotoxicity against human SKOV3 cells; procedure, shortened: as §1
[33] = system: KM12; assay: Cytotoxicity against human KM12 cells; procedure, shortened: as §1
[34] = system: K562; assay: Cytotoxicity against human K562 cells; procedure, shortened: as §1
[35] = system: SK-MEL-2; assay: Cytotoxicity against human SK-MEL-2 cells; procedure, shortened: as §1
[36] = system: RXF 393; assay: Cytotoxicity against human RXF393 cells; procedure, shortened: as §1
[37] = system: MDA-MB-231; assay: Cytotoxicity against human MDA-MB-231 cells; procedure, shortened: as §1
[38] = system: HL-60(TB); assay: Cytotoxicity against human HL-60(TB) cells
Procedure, shortened: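 Tested within the NCI 60-cell-line screen, with GI50 as the read-out. Values are the average of two independent experiments. The lowest concentration tested was 10 nM.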

[39] = system: U-251; assay: Cytotoxicity against human U251 cells; procedure, shortened: as §2
[40] = system: SNB-75; assay: Cytotoxicity against human SNB75 cells; procedure, shortened: as §2
[41] = system: HT-29; assay: Cytotoxicity against human HT-29 cells; procedure, shortened: as §1
[42] = system: 786-0; assay: Cytotoxicity against human 786-0 cells; procedure, shortened: as §1
[43] = Cytotoxicity against human NCI-ADR-RES cells; procedure, shortened: as §1
[44] = read-out: pLC50 (the source's name) (converted)

Compound: COc1cc(/C=C/c2cc(O)c3ccn(C)c3c2)cc2c1O[C@]1(C)CC[C@@H](O)C(C)(C)[C@H]1C2
- GI50 ([1]; OVCAR-5): 12.3 µM
- CC50 ([1]; OVCAR-5, read-out: pLC50 (the source's name) (converted)): > 100 µM
- TGI ([1]; OVCAR-5, read-out: pTGI (converted)): 77.6 µM
- GI50 [2]: 0.447 µM
- CC50 [2, 44]: > 100 µM
- TGI ([2]; read-out: pTGI (converted)): 10.2 µM
- GI50 [3]: 1.45 µM
- CC50 [3, 44]: > 100 µM
- TGI ([3]; read-out: pTGI (converted)): 47.9 µM
- GI50 [4]: 1.66 µM
- CC50 [4, 44]: > 100 µM
- TGI ([4]; read-out: pTGI (converted)): > 100 µM
- GI50 [5]: 0.105 µM
- TGI ([5]; read-out: pTGI (converted)): 1.38 µM
- GI50 [6]: 0.741 µM
- LC50 [6]: > 100 µM
- TGI ([6]; read-out: pTGI (converted)): 42.7 µM
- GI50 [7]: 5.62 µM
- CC50 [7, 44]: > 100 µM
- TGI ([7]; read-out: pTGI (converted)): 60.3 µM
- GI50 [8]: 12.9 µM
- CC50 [8, 44]: > 100 µM
- TGI ([8]; read-out: pTGI (converted)): > 100 µM
- GI50 [9]: 1.45 µM
- CC50 [9, 44]: > 100 µM
- TGI ([9]; read-out: pTGI (converted)): > 100 µM
- GI50 [10]: 3.8 µM
- LC50 (50% lethal concentration) [10]: > 100 µM
- TGI ([10]; read-out: pTGI (converted)): 91.2 µM
- GI50 ([11]; OVCAR-3): 4.79 µM
- CC50 ([11]; OVCAR-3, read-out: pLC50 (the source's name) (converted)): > 100 µM
- TGI ([11]; OVCAR-3, read-out: pTGI (converted)): 42.7 µM
- GI50 [12]: 1.02 µM
- LC50 [12]: > 100 µM
- TGI ([12]; read-out: pTGI (converted)): 14.1 µM
- GI50 ([13]; UO-31): 0.437 µM
- LC50 ([13]; UO-31): > 100 µM
- TGI ([13]; UO-31, read-out: pTGI (converted)): 7.24 µM
- GI50 [14]: 4.57 µM
- CC50 [14, 44]: > 100 µM
- TGI ([14]; read-out: pTGI (converted)): 29.5 µM
- GI50 [15]: 11.5 µM
- CC50 [15, 44]: 64.6 µM
- TGI ([15]; read-out: pTGI (converted)): 26.9 µM
- GI50 ([16]; UACC-62): 0.316 µM
- CC50 ([16]; UACC-62, read-out: pLC50 (the source's name) (converted)): 77.6 µM
- TGI ([16]; UACC-62, read-out: pTGI (converted)): 2.09 µM
- GI50 [17]: 1.15 µM
- CC50 [17, 44]: 5.25 µM
- TGI ([17]; read-out: pTGI (converted)): 2.45 µM
- GI50 ([18]; OVCAR-8): 11.2 µM
- CC50 ([18]; OVCAR-8, read-out: pLC50 (the source's name) (converted)): > 100 µM
- TGI ([18]; OVCAR-8, read-out: pTGI (converted)): 77.6 µM
- GI50 [19]: 6.92 µM
- LC50 [19]: > 100 µM
- TGI ([19]; read-out: pTGI (converted)): 91.2 µM
- GI50 ([20]; read-out: GI50): 0.76 µM
- GI50 ([20]; read-out: pGI50 (converted)): 0.759 µM
- TGI ([20]; read-out: pTGI (converted)): 2.75 µM
- GI50 ([21]; UACC-257): 1.74 µM
- CC50 ([21]; UACC-257, read-out: pLC50 (the source's name) (converted)): > 100 µM
- TGI ([21]; UACC-257, read-out: pTGI (converted)): 8.13 µM
- GI50 [22]: 0.38 µM
- CC50 [22, 44]: > 100 µM
- TGI ([22]; read-out: pTGI (converted)): > 100 µM
- GI50 [23]: 2.45 µM
- CC50 [23, 44]: > 100 µM
- TGI ([23]; read-out: pTGI (converted)): 30.2 µM
- GI50 [24]: 0.776 µM
- LC50 (concentration killing 50% of cells) [24]: > 100 µM
- TGI ([24]; read-out: pTGI (converted)): 55 µM
- GI50 [25]: 0.575 µM
- LC50 [25]: > 100 µM
- TGI ([25]; read-out: pTGI (converted)): 67.6 µM
- GI50 [26]: 0.525 µM
- CC50 [26, 44]: > 100 µM
- TGI ([26]; read-out: pTGI (converted)): 4.37 µM
- GI50 [27]: 0.468 µM
- CC50 [27, 44]: > 100 µM
- TGI ([27]; read-out: pTGI (converted)): > 100 µM
- GI50 [28]: 2.04 µM
- CC50 [28, 44]: > 100 µM
- TGI ([28]; read-out: pTGI (converted)): 66.1 µM
- GI50 [29]: 4.27 µM
- CC50 [29, 44]: > 100 µM
- TGI ([29]; read-out: pTGI (converted)): 85.1 µM
- GI50 [30]: 1.55 µM
- CC50 [30, 44]: > 100 µM
- TGI ([30]; read-out: pTGI (converted)): 39.8 µM
- GI50 [31]: 6.03 µM
- CC50 [31, 44]: 89.1 µM
- TGI ([31]; read-out: pTGI (converted)): 38.9 µM
- GI50 [32]: 3.02 µM
- LC50 [32]: > 100 µM
- TGI ([32]; read-out: pTGI (converted)): 72.4 µM
- GI50 [33]: 1.26 µM
- CC50 [33, 44]: 34.7 µM
- TGI ([33]; read-out: pTGI (converted)): 7.08 µM
- GI50 [34]: 0.794 µM
- CC50 [34, 44]: > 100 µM
- TGI ([34]; read-out: pTGI (converted)): > 100 µM
- GI50 [35]: 0.692 µM
- CC50 [35, 44]: > 100 µM
- TGI ([35]; read-out: pTGI (converted)): 12.9 µM
- GI50 [36]: 0.0302 µM
- LC50 [36]: 8.71 µM
- TGI ([36]; read-out: pTGI (converted)): 0.12 µM
- GI50 [37]: 1.12 µM
- LC50 [37]: > 100 µM
- TGI ([37]; read-out: pTGI (converted)): 28.2 µM
- GI50 [38]: 1.23 µM
- CC50 [38, 44]: > 100 µM
- TGI ([38]; read-out: pTGI (converted)): 58.9 µM
- GI50 [39]: 0.417 µM
- CC50 [39, 44]: > 100 µM
- TGI ([39]; read-out: pTGI (converted)): 63.1 µM
- GI50 [40]: 0.138 µM
- CC50 [40, 44]: 93.3 µM
- TGI ([40]; read-out: pTGI (converted)): 8.91 µM
- GI50 [41]: 1.86 µM
- CC50 [41, 44]: 63.1 µM
- TGI ([41]; read-out: pTGI (converted)): 7.41 µM
- GI50 [42]: 0.186 µM
- LC50 (concentration killing 50% of cells) [42]: > 100 µM
- GI50 [43]: 9.55 µM
- CC50 [43, 44]: > 100 µM
- TGI ([43]; read-out: pTGI (converted)): 69.2 µM
